Test results taken from ChEMBL document CHEMBL1781959, “Synthesis and in vitro antitumor activity of substituted quinazoline and quinoxaline derivatives: search for anticancer agent” (Eur J Med Chem, 2011).

Test system: MDA-MB-231
Assay: Anticancer activity against human MDA-MB-231 cells assessed as cell growth promotion at 10^-5 M after 48 hrs by SRB assay relative to control
Assay type: functional

**Q.** Which Activity does the source give for O=c1c2ccccc2nc(-c2ccco2)n1/N=C/c1ccccc1Cl here?
**A.** The Activity was 52.12%.

Test system: not listed separately
Assay: Anticancer activity against human […] cells assessed as cell growth promotion at 10^-5 M after 48 hrs by SRB assay relative to control
Assay type: functional

**Q.** With O=c1c2ccccc2nc(-c2ccco2)n1/N=C/c1ccccc1Cl as the compound, how does the Activity read?
**A.** The Activity was 92.65%.

Test system: EKVX
Assay: Anticancer activity against human EKVX cells assessed as cell growth promotion at 10^-5 M after 48 hrs by SRB assay relative to control
Assay type: functional

**Q.** For O=c1c2ccccc2nc(-c2ccco2)n1/N=C/c1ccccc1Cl, which Activity is on record?
**A.** Its Activity is 64.12%.

Test system: not listed separately
Assay: Anticancer activity against human Hs 578T cells assessed as cell growth promotion at 10^-5 M after 48 hrs by SRB assay relative to control
Assay type: functional

**Q.** For O=c1c2ccccc2nc(-c2ccco2)n1/N=C/c1ccccc1Cl, which Activity is on record?
**A.** The Activity was 83.85%.

Test system: SK-OV-3
Assay: Anticancer activity against human SKOV3 cells assessed as cell growth promotion at 10^-5 M after 48 hrs by SRB assay relative to control
Assay type: functional

**Q.** With O=c1c2ccccc2nc(-c2ccco2)n1/N=C/c1ccccc1Cl as the compound, how does the Activity read?
**A.** The Activity was 25.85%.

Test system: SR
Assay: Anticancer activity against human SR cells assessed as cell growth promotion at 10^-5 M after 48 hrs by SRB assay relative to control
Assay type: functional

**Q.** Which Activity does the source give for O=c1c2ccccc2nc(-c2ccco2)n1/N=C/c1ccccc1Cl here?
**A.** Its Activity is 94.12%.

Test system: CAKI-1
Assay: Anticancer activity against human Caki1 cells assessed as cell growth promotion at 10^-5 M after 48 hrs by SRB assay relative to control
Assay type: functional

**Q.** With O=c1c2ccccc2nc(-c2ccco2)n1/N=C/c1ccccc1Cl as the compound, how does the Activity read?
**A.** Its Activity is 62.86%.

Test system: MDA-MB-435
Assay: Anticancer activity against human MDA-MB-435 cells assessed as cell growth promotion at 10^-5 M after 48 hrs by SRB assay relative to control
Assay type: functional

**Q.** Which Activity does the source give for O=c1c2ccccc2nc(-c2ccco2)n1/N=C/c1ccccc1Cl here?
**A.** Its Activity is 90.21%.

Test system: UO-31
Assay: Anticancer activity against human UO31 cells assessed as cell growth promotion at 10^-5 M after 48 hrs by SRB assay relative to control
Assay type: functional

**Q.** For O=c1c2ccccc2nc(-c2ccco2)n1/N=C/c1ccccc1Cl, which Activity is on record?
**A.** Its Activity is 62.12%.

Test system: NCI-H460
Assay: Anticancer activity against human NCI-H460 cells assessed as cell growth promotion at 10^-5 M after 48 hrs by SRB assay relative to control
Assay type: functional

**Q.** Which Activity does the source give for O=c1c2ccccc2nc(-c2ccco2)n1/N=C/c1ccccc1Cl here?
**A.** The Activity was 28.38%.

Test system: NCI/ADR-RES
Assay: Anticancer activity against human NCI/ADR-RES cells assessed as cell growth promotion at 10^-5 M after 48 hrs by SRB assay relative to control
Assay type: functional

**Q.** Which Activity does the source give for O=c1c2ccccc2nc(-c2ccco2)n1/N=C/c1ccccc1Cl here?
**A.** Its Activity is 12.24%.

Test system: A498
Assay: Anticancer activity against human A498 cells assessed as cell growth promotion at 10^-5 M after 48 hrs by SRB assay relative to control
Assay type: functional

**Q.** Which Activity does the source give for O=c1c2ccccc2nc(-c2ccco2)n1/N=C/c1ccccc1Cl here?
**A.** Its Activity is 36.82%.

Test system: UACC-257
Assay: Anticancer activity against human UACC257 cells assessed as cell growth promotion at 10^-5 M after 48 hrs by SRB assay relative to control
Assay type: functional

**Q.** Which Activity does the source give for O=c1c2ccccc2nc(-c2ccco2)n1/N=C/c1ccccc1Cl here?
**A.** Its Activity is 82.72%.

Test system: SF-268
Assay: Anticancer activity against human SF268 cells assessed as cell growth promotion at 10^-5 M after 48 hrs by SRB assay relative to control
Assay type: functional

**Q.** For O=c1c2ccccc2nc(-c2ccco2)n1/N=C/c1ccccc1Cl, which Activity is on record?
**A.** The Activity was 72.86%.

Test system: SNB-19
Assay: Anticancer activity against human SNB19 cells assessed as cell growth promotion at 10^-5 M after 48 hrs by SRB assay relative to control
Assay type: functional

**Q.** For O=c1c2ccccc2nc(-c2ccco2)n1/N=C/c1ccccc1Cl, which Activity is on record?
**A.** Its Activity is 62.14%.

Test system: CCRF-CEM
Assay: Anticancer activity against human CCRF-CEM cells assessed as cell growth promotion at 10^-5 M after 48 hrs by SRB assay relative to control
Assay type: functional

**Q.** For O=c1c2ccccc2nc(-c2ccco2)n1/N=C/c1ccccc1Cl, which Activity is on record?
**A.** The Activity was 83.12%.

Test system: HCT-116
Assay: Anticancer activity against human HCT116 cells assessed as cell growth promotion at 10^-5 M after 48 hrs by SRB assay relative to control
Assay type: functional

**Q.** Which Activity does the source give for O=c1c2ccccc2nc(-c2ccco2)n1/N=C/c1ccccc1Cl here?
**A.** The Activity was 24.88%.

Test system: OVCAR-3
Assay: Anticancer activity against human OVCAR3 cells assessed as cell growth promotion at 10^-5 M after 48 hrs by SRB assay relative to control
Assay type: functional

**Q.** Which Activity does the source give for O=c1c2ccccc2nc(-c2ccco2)n1/N=C/c1ccccc1Cl here?
**A.** The Activity was 27.98%.

Test system: Malme-3M
Assay: Anticancer activity against human MALME-3M cells assessed as cell growth promotion at 10^-5 M after 48 hrs by SRB assay relative to control
Assay type: functional

**Q.** With O=c1c2ccccc2nc(-c2ccco2)n1/N=C/c1ccccc1Cl as the compound, how does the Activity read?
**A.** Its Activity is 78.64%.

Test system: SW-620
Assay: Anticancer activity against human SW620 cells assessed as cell growth promotion at 10^-5 M after 48 hrs by SRB assay relative to control
Assay type: functional

**Q.** For O=c1c2ccccc2nc(-c2ccco2)n1/N=C/c1ccccc1Cl, which Activity is on record?
**A.** Its Activity is 34.38%.

Test system: HOP-62
Assay: Anticancer activity against human HOP62 cells assessed as cell growth promotion at 10^-5 M after 48 hrs by SRB assay relative to control
Assay type: functional

**Q.** For O=c1c2ccccc2nc(-c2ccco2)n1/N=C/c1ccccc1Cl, which Activity is on record?
**A.** The Activity was -34.84%.

Test system: SK-MEL-5
Assay: Anticancer activity against human SK-MEL-5 cells assessed as cell growth promotion at 10^-5 M after 48 hrs by SRB assay relative to control
Assay type: functional

**Q.** Which Activity does the source give for O=c1c2ccccc2nc(-c2ccco2)n1/N=C/c1ccccc1Cl here?
**A.** Its Activity is 48.82%.

Test system: K562
Assay: Anticancer activity against human K562 cells assessed as cell growth promotion at 10^-5 M after 48 hrs by SRB assay relative to control
Assay type: functional

**Q.** With O=c1c2ccccc2nc(-c2ccco2)n1/N=C/c1ccccc1Cl as the compound, how does the Activity read?
**A.** Its Activity is 101.3%.

Test system: RXF 393
Assay: Anticancer activity against human RXF393 cells assessed as cell growth promotion at 10^-5 M after 48 hrs by SRB assay relative to control
Assay type: functional

**Q.** Which Activity does the source give for O=c1c2ccccc2nc(-c2ccco2)n1/N=C/c1ccccc1Cl here?
**A.** Its Activity is 82.73%.

Test system: HCT-15
Assay: Anticancer activity against human HCT15 cells assessed as cell growth promotion at 10^-5 M after 48 hrs by SRB assay relative to control
Assay type: functional

**Q.** With O=c1c2ccccc2nc(-c2ccco2)n1/N=C/c1ccccc1Cl as the compound, how does the Activity read?
**A.** Its Activity is 62.36%.

Test system: NCI-H23
Assay: Anticancer activity against human NCI-H23 cells assessed as cell growth promotion at 10^-5 M after 48 hrs by SRB assay relative to control
Assay type: functional

**Q.** Which Activity does the source give for O=c1c2ccccc2nc(-c2ccco2)n1/N=C/c1ccccc1Cl here?
**A.** The Activity was 64.87%.

Test system: HL-60(TB)
Assay: Anticancer activity against human HL-60(TB) cells assessed as cell growth promotion at 10^-5 M after 48 hrs by SRB assay relative to control
Assay type: functional
Procedure, shortened: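 NCI-60 single-dose screen: compound at 10^-5 M, 48 h at 37 °C, 5% CO2; cells grown in RPMI 1640 with 5% FBS and 2 mM L-glutamine, pre-incubated 24 h before dosing. Adherent cells fixed with cold TCA; endpoint is sulforhodamine B protein staining. Percent growth of treated cells is reported relative to untreated control.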

**Q.** For O=c1c2ccccc2nc(-c2ccco2)n1/N=C/c1ccccc1Cl, which Activity is on record?
**A.** Its Activity is 89.12%.

Test system: 786-0
Assay: Anticancer activity against human 786-0 cells assessed as cell growth promotion at 10^-5 M after 48 hrs by SRB assay relative to control
Assay type: functional

**Q.** Which Activity does the source give for O=c1c2ccccc2nc(-c2ccco2)n1/N=C/c1ccccc1Cl here?
**A.** Its Activity is 26.39%.

Test system: M14
Assay: Anticancer activity against human M14 cells assessed as cell growth promotion at 10^-5 M after 48 hrs by SRB assay relative to control
Assay type: functional

**Q.** Which Activity does the source give for O=c1c2ccccc2nc(-c2ccco2)n1/N=C/c1ccccc1Cl here?
**A.** Its Activity is 87.98%.

Test system: MOLT-4
Assay: Anticancer activity against human MOLT4 cells assessed as cell growth promotion at 10^-5 M after 48 hrs by SRB assay relative to control
Assay type: functional

**Q.** With O=c1c2ccccc2nc(-c2ccco2)n1/N=C/c1ccccc1Cl as the compound, how does the Activity read?
**A.** Its Activity is 99.12%.

Test system: U-251
Assay: Anticancer activity against human U251 cells assessed as cell growth promotion at 10^-5 M after 48 hrs by SRB assay relative to control
Assay type: functional

**Q.** Which Activity does the source give for O=c1c2ccccc2nc(-c2ccco2)n1/N=C/c1ccccc1Cl here?
**A.** The Activity was 37.22%.

Test system: UACC-62
Assay: Anticancer activity against human UACC62 cells assessed as cell growth promotion at 10^-5 M after 48 hrs by SRB assay relative to control
Assay type: functional

**Q.** For O=c1c2ccccc2nc(-c2ccco2)n1/N=C/c1ccccc1Cl, which Activity is on record?
**A.** The Activity was 62.82%.

Test system: SN12C
Assay: Anticancer activity against human SN12C cells assessed as cell growth promotion at 10^-5 M after 48 hrs by SRB assay relative to control
Assay type: functional

**Q.** Which Activity does the source give for O=c1c2ccccc2nc(-c2ccco2)n1/N=C/c1ccccc1Cl here?
**A.** The Activity was 36.81%.

Test system: T47D
Assay: Anticancer activity against human T47D cells assessed as cell growth promotion at 10^-5 M after 48 hrs by SRB assay relative to control
Assay type: functional

**Q.** Which Activity does the source give for O=c1c2ccccc2nc(-c2ccco2)n1/N=C/c1ccccc1Cl here?
**A.** Its Activity is 62.59%.

Test system: HT-29
Assay: Anticancer activity against human HT-29 cells assessed as cell growth promotion at 10^-5 M after 48 hrs by SRB assay relative to control
Assay type: functional

**Q.** For O=c1c2ccccc2nc(-c2ccco2)n1/N=C/c1ccccc1Cl, which Activity is on record?
**A.** Its Activity is 52.78%.

Test system: OVCAR-5
Assay: Anticancer activity against human OVCAR5 cells assessed as cell growth promotion at 10^-5 M after 48 hrs by SRB assay relative to control
Assay type: functional

**Q.** Which Activity does the source give for O=c1c2ccccc2nc(-c2ccco2)n1/N=C/c1ccccc1Cl here?
**A.** Its Activity is 37.89%.

Test system: NCI-H322M
Assay: Anticancer activity against human NCI-H322M cells assessed as cell growth promotion at 10^-5 M after 48 hrs by SRB assay relative to control
Assay type: functional

**Q.** With O=c1c2ccccc2nc(-c2ccco2)n1/N=C/c1ccccc1Cl as the compound, how does the Activity read?
**A.** Its Activity is 36.23%.

Test system: KM12
Assay: Anticancer activity against human KM12 cells assessed as cell growth promotion at 10^-5 M after 48 hrs by SRB assay relative to control
Assay type: functional

**Q.** With O=c1c2ccccc2nc(-c2ccco2)n1/N=C/c1ccccc1Cl as the compound, how does the Activity read?
**A.** The Activity was 26.67%.
